According to ChEMBL document CHEMBL1126156, “Multivariate analysis by the minimum spanning tree method of the structural determinants of diphenylethylenes and triphenylacrylonitriles implicated in estrogen receptor binding, protein kinase C activity, and MCF7 cell proliferation” (J Med Chem, 1992):

Assays:
[1] = test system: MCF7S; experiment: Agonistic activity in MCF-7 cell proliferation.; assay type: functional, Homo sapiens
Procedure, shortened: (§1)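 MCF-7 cells grown in phenol red-free medium with 5% dextran-coated charcoal-treated serum, tested 10 pM to 1 μM. DNA content read after growth. Agonism expressed relative to the maximum response with E2 (=100%), whatever the concentration. EC50 (50% of maximum response) taken from two separate experiments.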

[2] = test system: MCF7S; experiment: Cytostatic activity against MCF-7 cell proliferation.; assay type: functional, Homo sapiens; set-up: concentration or dose not given beside the values
Procedure, shortened: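 MCF-7 cells in phenol red-free charcoal-treated medium given 10⁻⁶ M E2 plus test compound (3–10 μM), 6 days of growth. DNA expressed as percent of E2-treated cells. IC30 is the concentration giving 30% inhibition. Percent inhibition taken at 10⁻⁵ M, or at 10⁻⁶ M in a second series. Means of two experiments.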

[3] = organism: Rattus norvegicus; experiment: Percent stimulation or inhibition of protein kinase C III activity for protamine sulfate in the presence of EGTA.; set-up: concentration or dose not given beside the values; details: values are per cent of control
Procedure, shortened: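 Rat brain type III (α) PKC, purified, with protamine sulfate as substrate and 0.5 mM EGTA in place of Ca2+, phosphatidylserine and diolein; 5 mM magnesium acetate, 10 μM [32P]ATP. Most compounds at 10⁻⁴ M; percent of control activity.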

[4] = target: T1, Protein kinase C, PKC; classical (Rattus norvegicus) (UniProt P05696+P68403+P63319); experiment: The percent stimulation or inhibition of protein kinase C III activity was determined for phosphatidylserine (PS) and diolein(PS+DO) in the presence of [Ca2+]; assay type: protein assay; set-up: concentration or dose not given beside the values; details: values are per cent of control
Procedure, shortened: (§2)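 Type III (α) PKC purified from rat brain soluble fraction, assayed with calf thymus H1 histone, 0.1 mM Ca2+, 5 mM magnesium acetate, 10 μM [32P]ATP, 2 μg/mL phosphatidylserine plus 0.2 μg/mL diolein. Compounds mostly at 10⁻⁴ M; activity expressed as percent of control.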

[5] = target: T1, Protein kinase C, PKC; classical (Rattus norvegicus); experiment: Percent stimulation or inhibition of protein kinase C III activity for phosphatidylserine (PS) in the presence of [Ca2+].; assay type: protein assay; set-up: concentration or dose not given beside the values; details: values are per cent of control
Procedure, shortened: (§3)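 Purified type III (α) PKC from rat brain soluble fraction. Substrate calf thymus H1 histone with 0.1 mM Ca2+, 5 mM magnesium acetate, 10 μM [32P]ATP and 2 μg/mL phosphatidylserine, no diolein. Most compounds at 10⁻⁴ M, given as percent of control activity.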

[6] = test system: MCF7S; experiment: Antagonist activity against MCF-7 cell proliferation; assay type: functional, Homo sapiens
Procedure, shortened: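 Phenol red-free MCF-7 cultures with 5% dextran-coated charcoal-treated serum, stimulated by 0.1 nM E2. Proliferation read as DNA content after 8 days relative to E2 alone. Percent antagonism is the inhibition at 10⁻⁶ M test compound versus 10⁻¹⁰ M E2. IC50 (50% of maximum response) from two separate experiments.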

[7] = test system: MCF7S; experiment: Agonist activity against MCF-7 cell proliferation; assay type: functional, cell-based; details: Homo sapiens; procedure, shortened: as §1
[8] = target: Estrogen receptor (Bos taurus) (UniProt Q9XSB5+P49884); experiment: Relative binding affinity for calf uterus estrogen receptor after 2 hr at 0 degree C; assay type: protein assay
Procedure, shortened: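 Calf uterus cytosol ER incubated 2 h at 0 °C with [6,7-3H]-17β-estradiol and competitor. RBA given relative to estradiol (=100%), mean of at least four determinations.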

[9] = test system: BT-20; experiment: Cytotoxic effect on ER-negative BT20 cell proliferation; assay type: functional, Homo sapiens; set-up: concentration or dose not given beside the values
Procedure, shortened: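 ER-negative BT20 cells, no E2, test compound at 3–10 μM for 6 days. DNA read as percent of untreated control. IC30 is the concentration inhibiting growth by 30%; percent inhibition taken at 10⁻⁵ M. Means of two experiments, triplicate wells.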

[10] = target: T1, Protein kinase C, PKC; classical (Rattus norvegicus); experiment: Percent stimulation or inhibition of protein kinase C with [Ca2+] for phosphatidylserine and diolein(PS+DO); assay type: protein assay; set-up: concentration or dose not given beside the values; details: values are per cent of control; procedure, shortened: as §2
[11] = target: T1, Protein kinase C, PKC; classical (Rattus norvegicus); experiment: Percent stimulation or inhibition of protein kinase C with [Ca2+] for phosphatidylserine (PS); assay type: protein assay; details: values are per cent of control; procedure, shortened: as §3

Compound	Agonism [1]	Inhibition [2]	residual activity [3]	residual activity [4]	residual activity [5]	Antagonism [6]	EC50 [7]	RBA [8]	Inhibition [9]	residual activity [10]	residual activity [11]
COc1ccc(C(=C(C#N)c2ccccc2)c2ccc(OC)cc2)cc1	34%	8%	92%	100%	98%						
CC(C)Oc1ccc(/C(=C(\C#N)c2ccccc2)c2ccc(O)cc2)cc1	33%	61%	86%	101%	138%						
CCN(CC)CCOc1ccc(C(=C(C#N)c2ccccc2)c2ccc(OCCN(CC)CC)cc2)cc1	62%	94%	101%	10%	20%						
CCC(=C(c1ccc(O)cc1)c1ccc(OCCN(C)C)cc1)c1ccccc1	10%	81%	94%	2%	27%						
N#CC(=C(c1ccc(O)cc1)c1ccc(O)cc1)c1ccc(O)cc1	85%	39%	33%	32%	38%						
Oc1ccc(C(=C2CCCCC2)c2ccc(O)cc2)cc1	97%	12%	91%	81%	111%	23%	4.51 nM	26%	12%		
CCN(CC)CCOc1ccc(/C(=C(\C#N)c2ccccc2)c2ccc(O)cc2)cc1	12%	89%	88%	1%	10%						
Cc1ccc(/C(=C(/C#N)c2ccc(O)cc2)c2ccc(O)cc2)cc1	69%	35%	90%	80%	113%						
N#C/C(=C(/c1ccccc1)c1ccc(O)cc1)c1ccccc1	94%	12%	94%	104%	96%						
CC(C)Oc1ccc(C(=C(C#N)c2ccccc2)c2ccc(OC(C)C)cc2)cc1	40%	32%	100%	100%	100%						
N#CC(=C(c1ccccc1)c1ccccc1)c1ccc(O)cc1	90%	8%	103%	113%	92%						
N#C/C(=C(\c1ccccc1)c1ccc(O)cc1)c1ccc(O)cc1	100%	30%	68%	91%	97%						
CCN(CC)CCOc1ccc(C(C#N)=C(c2ccccc2)c2ccccc2)cc1	71%	53%	96%	20%	43%						
Oc1ccc(C(=C2CCCC2)c2ccc(O)cc2)cc1	100%	6%	40%	42%		1%	130 nM	23%	10%		
C[C@]12CC[C@@H]3c4ccc(O)cc4CC[C@H]3[C@@H]1CC[C@@H]2O [ESTRADIOL]	100%	25%	99%	89%	77%						
CC/C(=C(\c1ccccc1)c1ccc(OCCN(C)C)cc1)c1ccccc1 [TAMOXIFEN]	21%	49%	107%		49%					21%	
N#CC(=C(c1ccccc1)c1ccccc1)c1ccccc1	68%	16%	106%	106%	126%						
COc1ccc(/C(=C(\C#N)c2ccccc2)c2ccc(O)cc2)cc1	26%	36%	100%	100%	100%						
Oc1ccc(C(=C2CCCCCC2)c2ccc(O)cc2)cc1	96%	16%	93%	71%		21%	2.65 nM	17%	20%		
N#C/C(=C(\c1ccccc1)c1ccc(O)cc1)c1ccccc1	99%	30%	90%		107%					87%	
CN(C)Cc1cc(C(=C(C#N)c2ccccc2)c2ccc(O)c(CN(C)C)c2)ccc1O	31%	36%									26%
Cc1ccc(C(C#N)=C(c2ccc(O)cc2)c2ccc(O)cc2)cc1	71%	38%	46%	38%	84%						
Cc1ccc(/C(=C(/C#N)c2ccccc2)c2ccc(O)cc2)cc1	55%	38%	77%	95%	107%						
N#CC(=C(c1ccc(O)cc1)c1ccc(O)cc1)c1ccccc1	62%	30%	50%	42%	94%						
N#C/C(=C(/c1ccccc1)c1ccc(O)cc1)c1ccc(O)cc1	98%	17%	86%	87%	94%						
